Source: PubChem BioAssay (The Scripps Research Institute Molecular Screening Center)
HTRA1 inh: inhibitors of human serine peptidase HTRA1. Q92743. recombinant HTRA1, FP-rhodamine activity-based probe, fluorescence polarization. inhibition, % at 5.96 µM. 340,000 tested, 0.5% active. AID 504803; in the data active means inhibition above about 36%;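 further: 0% = enzyme with DMSO and 100% = wells lacking enzyme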
ABHD4 inh: inhibits mouse alpha/beta hydrolase domain 4 | Q8VD66 | purified mABHD4, FP-Rh probe fluorescence polarization | inhibition, % at 8.92 µM | 370,000 tested, 0.54% active;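 active means inhibition exceeding the mean over every tested compound plus 3 SD, cut at about 30% in these data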;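 further: 0% = plate median of compound wells and 100% = S159A mutant with DMSO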
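Assay system: wild-type mouse ABHD4 protein; compound: single nominal dose of 8.92 µM, 0.89% DMSO final; schedule: 45 min + 60 min at 25 °C; measured by: FP readout, ex 525 nm / em 598 nm; evaluation: % inhibition of FP-Rh probe binding versus controls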
DDE Tn7 FP inh: disrupts Tn7 cyclic peptide binding to fibrin D-Dimer-E complex; inhibition, % at 8.3 µM; P02675; FP displacement of FITC-Tn7 peptide from fibrin DD(E); 0% = median of compound wells per plate; 370,000 tested, 0.13% active;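 active means inhibition above the mean of compounds falling within the control limits plus 3 SD of them, cut at about 14% in these data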;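 further: 0% = plate median of compound wells and 100% = 10 µM Aha-Tn7 peptide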
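Assay system: human fibrin DD(E). Input: DD(E) 2 µM final. Medium: Tris buffer with calcium and detergent, pH 7.8. Compound dosing: single point at 8.3 µM. Timing: 10 min plus 3 h, room temperature. Technique: fluorescence polarization of the labelled Tn7 tracer. Read-out: percent inhibition. Replicates: singlicate testing.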
Tn6 DDE FP: disrupts Tn6 cyclic peptide binding to fibrin D-Dimer-E complex; P02675; 370,000 tested, 0.21% active; inhibition, % at 8.3 µM; Fibrin DD(E) TRITC-Tn6 fluorescence polarization displacement; AID 720509;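 active means inhibition above a per-campaign cutoff: mean of compounds within control limits plus 3 SD, cut at about 15% in these data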;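 further: 0% = median of all compound wells on the plate and 100% = blocking peptide control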
TCR CD3 inh: inhibitors of human TCR-CD3 interaction | TAMRA-labeled TCR probe fluorescence, biochemical | inhibition, % at 9.4 µM | 360,000 tested, 0.37% active | AID 651800;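 further: recombinant mutant TCR 2C K166C tagged with TAMRA read by polarization; 0% = receptor in buffer alone and 100% = receptor with positive control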
SIAE primary: inhibitors of human sialic acid acetylesterase SIAE. Q9HAT2. SIAE FP-Rh probe binding, fluorescence polarization. inhibition, % at 9.66 µM. 370,000 tested, 0.69% active;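 active means inhibition above a cutoff: mean of compounds within the control limits plus 3 SD of those, cut at about 17% in these data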;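 further: 0% = plate median of compound wells and 100% = probe without SIAE protein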
Target sequence (Q9HAT2 whole entry, looked up): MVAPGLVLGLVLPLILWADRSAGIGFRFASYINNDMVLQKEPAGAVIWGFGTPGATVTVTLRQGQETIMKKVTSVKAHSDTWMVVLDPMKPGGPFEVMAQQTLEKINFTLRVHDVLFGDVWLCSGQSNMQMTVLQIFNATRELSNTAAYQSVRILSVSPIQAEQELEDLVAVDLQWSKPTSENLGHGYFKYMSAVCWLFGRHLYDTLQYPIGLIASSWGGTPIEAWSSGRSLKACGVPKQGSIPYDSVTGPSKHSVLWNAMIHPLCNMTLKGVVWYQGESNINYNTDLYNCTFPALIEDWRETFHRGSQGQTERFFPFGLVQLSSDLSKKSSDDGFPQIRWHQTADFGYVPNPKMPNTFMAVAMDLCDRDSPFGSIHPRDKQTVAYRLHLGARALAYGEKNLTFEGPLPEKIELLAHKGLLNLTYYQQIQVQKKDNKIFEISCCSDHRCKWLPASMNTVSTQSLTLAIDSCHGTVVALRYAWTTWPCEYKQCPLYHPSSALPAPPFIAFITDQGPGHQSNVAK
BSA TAMRA ctr: counter-screen for TCR-CD3 interaction inhibitors: BSA probe. shares compounds with TCR CD3 inh. inhibition, % at 9.4 µM. TAMRA-labeled BSA probe fluorescence counterscreen. 1,200 tested, 10% active; in the data active means inhibition above about 23%;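 further: 0% = buffer low control and 100% = reference high control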
TCR-CD3 inh conf: confirmation of human TCR-CD3 interaction inhibitors. shares compounds with TCR CD3 inh. TAMRA-labeled TCR probe fluorescence binding assay. inhibition, % at 9.4 µM. 1,200 tested, 48% active. AID 652036
* = called active by the depositor; · = not tested or not shown. Most compounds without a hit are left out; they make up all but 1.8% or so of the library. Unless noted, no stated cut-off is given here; in the data, active means inhibition above about 19%; inactive means the rest.

SMILES	HTRA1 inh	ABHD4 inh	DDE Tn7 FP inh	Tn6 DDE FP	TCR CD3 inh	SIAE primary	BSA TAMRA ctr	TCR-CD3 inh conf
Nc1cc2[nH]c(=O)c3ccccc3c2cc1[N+](=O)[O-]	5	9	-5	-13	5	-1	·	·
Cc1cc(C)nc(SCCC(=O)Nc2ccccc2C)n1	4	4	-1	-3	107*	-2	4	0
CC1=NN(C(=O)c2ccccc2Cl)C(O)(c2ccccc2)C1 (stereo not drawn)	3	-7	-2	5	21*	3	-17	5
O=C1NNC(=O)C1c1ccccc1	6	3	-6	-2	35*	0	1	9
O=C(NNC(=O)c1cc2ccccc2cc1O)NC1CCCCC1	28	13	-8	-3	22*	7	-11	18
O=C(c1ccc2nc(-c3ccco3)c(-c3ccco3)nc2c1)N1CCN(c2ncccn2)CC1	22	33*	3	-6	29*	35*	-1	25*
O=C(NNC(=O)c1ccccc1O)c1ccc(Br)cc1	24	4	1	5	23*	3	-4	21*
CCOC(=O)C1=C(N)Oc2cc(C)oc(=O)c2C1c1cccnc1 (stereo not drawn)	0	2	4	7	21*	2	3	0
O=C(N/N=C/c1ccc(OCc2ccccc2)cc1)c1ccncc1	-16	-9	-1	4	-3	6	·	·
CNC(=O)CSc1nc2c([nH]c3ccccc32)c(=O)n1CCOC	3	3	4	4	-4	-1	·	·
COc1cccc(CO[C@H]2C=C[C@@H](c3ccccc3)O[C@@H]2CO)c1	·	-1	2	9	·	2	·	·
COc1ccc(CCNC(=O)C(=O)NCC2OCCN2S(=O)(=O)c2ccc(OC)cc2)cc1 (stereo not drawn)	-7	7	-3	7	49*	2	-3	7
CCOC(=O)[C@@]12CCCC3=C1N(CCC3)C(=O)[C@H]2CC(=O)NCCC(C)C	·	2	3	-1	·	-2	·	·
Nc1c(/C=C2/C=CC(=O)C(O)=C2)c(=O)nc2sc(CC(=O)N3CCCCC3)nn12	14	5	-10	-1	26*	1	-19	42*
CN(Cc1cn(CC2CCCCC2)nn1)S(=O)(=O)c1ccccc1Br	·	6	-1	0	·	-1	·	·
Cc1ccc(/C=C(\CCC(=O)O)c2nc3ccccc3s2)cc1[N+](=O)[O-]	-18	-28	0	-10	-7	-18	·	·
CCn1c(SCC(=O)Nc2cccc3ccccc23)nnc1-c1cccs1	·	1	4	-1	·	-5	·	·
COc1ccc(-c2nn(-c3ccccc3)cc2/C=N/NC(=O)c2cccc(S(=O)(=O)Nc3ccccc3Cl)c2)cc1	-32	-84	-5	3	20*	-100	12	22*
CCOc1ccc(-n2c(O)c(/C=N/NC(=O)C3COc4ccccc4O3)c3ccccc3c2=O)cc1 (stereo not drawn)	14	20	2	-6	20*	2	0	36*
CCOC(=O)[C@@]12CCCC=C1N(CCc1ccc(Cl)cc1)C(=O)[C@H]2CC(=O)NCc1cccs1	·	0	6	1	·	-3	·	·
CCCCNC(=O)C[C@H]1C[C@@]2(C(=O)OC)C(=C[C@H](C(C)(C)C)O[C@@H]2C)N(Cc2ccc3c(c2)OCO3)C1=O	·	4	-2	0	-2	8	·	·
C/C(=N\NC(=O)c1ccc(NS(=O)(=O)c2cccs2)cc1)c1ccc(O)cc1O	17	4	2	-1	19*	0	-12	20*
c1ccc(CCCN2CCOCC2)cc1	3	7	0	-2	1	2	·	·
Cc1ccc(S(=O)(=O)N2CCC(C(=O)N3CCCCCCC3)CC2)cc1C	-3	-2	2	-4	-7	0	·	·
C[C@H]1COc2cc(Br)ccc2S(=O)(=O)N1Cc1cn(CC2CCCCC2)nn1	·	-1	-5	1	·	-1	·	·
SMILES	HTRA1 inh	ABHD4 inh	DDE Tn7 FP inh	Tn6 DDE FP	TCR CD3 inh	SIAE primary	BSA TAMRA ctr	TCR-CD3 inh conf
CN[C@H]1C[C@H]2c3[nH]c4cccc(-c5ccc6c(c5)OCO6)c4c3CCN2C[C@H]1[C@H](C)O	·	10	1	3	·	15	·	·
CC1=NN(C(=O)c2ccccc2)C(O)(c2ccc(Br)cc2)C1 (stereo not drawn)	32	8	-5	3	24*	2	-5	25*
CC1=Nc2ccccc2/C1=C/c1nc(-c2ccc(C)s2)oc1O	21	15	-12	4	19*	-18	20	3
COc1ccccc1/C=C1\SC(=S)N(CCC(=O)NNC(=O)c2ccccc2OC)C1=O	25	2	0	-4	28*	-1	-10	19
O=C(CSc1nc2ccccc2c(=O)n1-c1ccc(Cl)cc1)NNC(=S)Nc1ccccc1	·	2	0	-5	·	-2	·	·
O=C(NNC(=O)c1cc2ccccc2cc1O)Nc1ccc(F)cc1F	18	1	-5	-13	20*	9	5	19*
CC1=NN(C(=O)c2ccccc2F)C(O)(c2ccc(Cl)cc2)C1 (stereo not drawn)	22	0	11	0	23*	-4	-9	18
Cc1ccc(C=Nn2c(-c3n[nH]c4c3CCC4)n[nH]c2=S)s1	·	-4	4	-1	·	3	·	·
COC[C@@H](O)[C@H]1OCc2cccc(OC)c2[C@@H]1/C=C/c1ccccc1	·	-8	-9	-3	·	-13	·	·
Cc1ccc(NC(=O)COC(=O)c2csc3c2CCC(C)C3)cc1S(=O)(=O)N1CCCCC1 (stereo not drawn)	-54	-44	1	-10	19*	-70	5	3
Nc1[nH]c(C(=O)c2ccccc2)c(-c2ccc(Br)cc2)c1C(=O)NCCc1c[nH]c2ccccc12	·	25	-2	4	-3	16	·	·
OCCNc1nc(Nc2cccc(O)c2)nc2ccccc12	2	-5	2	5	9	9	·	·
CC1CCc2c(C(=O)OCC(=O)Nc3cccc(S(=O)(=O)N4CCCCCC4)c3)csc2C1 (stereo not drawn)	-25	-21	-7	-2	32*	-5	3	7
O=C(O)C1=CC[C@@H](c2ccc(Cl)cc2)N(S(=O)(=O)c2ccc(Cl)cc2)[C@H]1c1ccccc1	-42	-10	2	4	36*	-5	0	0
Cc1ccccc1Cn1cc(COC(=O)NCC(C)C)nn1	·	7	-1	-5	·	5	·	·
Cc1ccc(S(=O)(=O)N2CCC(C(=O)NNC(=O)c3ccccc3O)CC2)cc1C	16	1	-7	4	41*	1	3	32*
